For one test, the target named is Melanocortin receptor 4 (Mus musculus, UniProt P56450). Kind of test: Agonist activity at mouse MC4R expressed in HEK293 cells assessed as induction of cAMP accumulation up to 100 uM after 2 hrs by alpha screen assay relative to NDP-MSH. It is filed as cell-based. The following applies: read-out: Activity. (Changes in cAMP serve as a functional read-out for many G protein-coupled receptors.)

The target in test [1] is Melanocortin receptor 3 (Mus musculus) (UniProt P33033). Kind of test: Antagonist activity at mouse MC3R expressed in HEK293 cells assessed as inhibition of NDP-MSH induced-cAMP accumulation up to 10 uM after 2 hrs by alpha screen assay. The format is functional, cell-based. The essentials:
(§1)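 mouse MC3R or MC4R in stably transfected HEK293 cells, AlphaScreen cAMP assay (IBMX stimulation buffer, 2 h RT incubation, then 2 h with donor-bead lysis mix). […] Run in triplicate.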

For test [2] the target is unchanged. In words: Agonist activity at mouse MC3R expressed in HEK293 cells assessed as induction of cAMP accumulation up to 100 uM after 2 hrs by alpha screen assay relative to NDP-MSH. The format is functional, cell-based. The gist of the method:
(§2)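 HEK293 stably expressing mouse MC1R/MC3R/MC4R/MC5R (pCDNA3). Cells in stimulation buffer (HBSS, 0.5 mM IBMX, 5 mM HEPES, 0.1% BSA, pH 7.4) at 1000 cells/μL with anti-cAMP acceptor beads. Ligand given 10−4 to 10−10 M (or 10−6 to 10−12 M) for 2 h at RT in the dark, then donor beads/biotin-cAMP lysis mix for 2 h. AlphaScreen cAMP read-out, normalized to 10−6 M NDP-MSH as 100%.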

Test [3] has as its target Melanocortin receptor 4 (Mus musculus) (UniProt P56450). In words: Antagonist activity at mouse MC4R expressed in HEK293 cells assessed as inhibition of NDP-MSH induced-cAMP accumulation up to 10 uM after 2 hrs by alpha screen assay. The format is functional, cell-based. The essentials:
as §1

For test [4], the target named is Melanocyte-stimulating hormone receptor (Mus musculus) (UniProt Q01727). In words: Agonist activity at mouse MC1R expressed in HEK293 cells assessed as induction of cAMP accumulation up to 100 uM after 2 hrs by alpha screen assay relative to NDP-MSH. It is filed as functional, cell-based. The gist of the method:
as §2

Molecules are shown by their SMILES. The source made the active and inactive calls. No cut-off for these calls is given here. Non-standard residues stand in square brackets, D forms with d. Residues, ends and D or L forms follow the SMILES beside them. Bip = N[C@@H](Cc1ccc(-c2ccccc2)cc1)C(=O)O; dPhe(4-I) = N[C@H](Cc1ccc(I)cc1)C(=O)O; 2Nal = N[C@@H](Cc1ccc2ccccc2c1)C(=O)O; d2Nal = N[C@H](Cc1ccc2ccccc2c1)C(=O)O; Bta = N[C@@H](Cc1csc2ccccc12)C(=O)O

Chain of Melanocortin receptor 3 (Mus musculus) (P33033 whole entry): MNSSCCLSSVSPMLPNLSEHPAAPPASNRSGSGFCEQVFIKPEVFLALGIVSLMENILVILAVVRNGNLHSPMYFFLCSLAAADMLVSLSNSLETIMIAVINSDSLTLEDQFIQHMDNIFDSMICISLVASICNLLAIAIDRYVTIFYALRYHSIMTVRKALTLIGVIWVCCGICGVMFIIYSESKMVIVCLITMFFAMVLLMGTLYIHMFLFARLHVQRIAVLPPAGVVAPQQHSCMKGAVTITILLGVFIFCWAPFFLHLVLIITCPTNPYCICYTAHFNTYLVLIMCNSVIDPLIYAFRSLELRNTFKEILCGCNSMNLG
Chain of Melanocortin receptor 4 (Mus musculus) (P56450 whole entry): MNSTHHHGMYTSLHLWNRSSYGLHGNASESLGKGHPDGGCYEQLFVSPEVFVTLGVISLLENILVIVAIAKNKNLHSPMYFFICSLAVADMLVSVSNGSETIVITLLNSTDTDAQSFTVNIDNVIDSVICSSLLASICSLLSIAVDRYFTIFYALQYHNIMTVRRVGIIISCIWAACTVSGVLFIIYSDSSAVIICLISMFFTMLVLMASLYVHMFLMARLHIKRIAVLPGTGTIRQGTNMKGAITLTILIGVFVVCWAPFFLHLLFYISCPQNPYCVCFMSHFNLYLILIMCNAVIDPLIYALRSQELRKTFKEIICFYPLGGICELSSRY
Chain of Melanocortin receptor 4 (P56450 whole entry): as above
Chain of Melanocyte-stimulating hormone receptor (Mus musculus) (Q01727 whole entry, looked up): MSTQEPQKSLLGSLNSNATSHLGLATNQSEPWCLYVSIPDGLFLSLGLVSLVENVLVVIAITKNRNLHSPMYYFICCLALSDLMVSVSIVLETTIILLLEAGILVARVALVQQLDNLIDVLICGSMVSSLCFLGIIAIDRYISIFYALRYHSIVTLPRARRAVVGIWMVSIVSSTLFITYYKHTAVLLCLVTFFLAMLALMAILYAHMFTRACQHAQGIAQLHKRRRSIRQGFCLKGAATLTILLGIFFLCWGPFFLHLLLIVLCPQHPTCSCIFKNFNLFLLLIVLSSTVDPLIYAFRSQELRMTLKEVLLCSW

Consider `CC(=O)N[C@@H](CCCNC(=N)N)C(=O)N[C@@H](CCCNC(=N)N)C(=O)N[C@H](Cc1ccc(I)cc1)C(=O)N[C@@H](Cc1ccc2ccccc2c1)C(N)=O`, for which the Emax at Melanocortin receptor 4 is < 20%.

As for `CC(=O)N[C@@H](Cc1csc2ccccc12)C(=O)N[C@@H](CCCNC(=N)N)C(=O)N[C@H](Cc1ccc(I)cc1)C(=O)N[C@@H](Cc1ccc2ccccc2c1)C(N)=O`, the inhibition entry in test [1] and in test [3] was “inactive” throughout. For the same compound, at Melanocortin receptor 4, the Emax is < 20%. In addition, the Activity in test [2] was < 20%.

As to `CC(=O)N[C@@H](Cc1cnc[nH]1)C(=O)N[C@@H](CCCNC(=N)N)C(=O)N[C@H](Cc1ccc(I)cc1)C(=O)N[C@@H](Cc1ccc(-c2ccccc2)cc1)C(N)=O`, the inhibition result in test [1] and in test [3] was “inactive” throughout. Moreover, the Activity in test [4] was < 20%.

In the case of `CC(=O)N[C@@H](Cc1ccc2ccccc2c1)C(=O)N[C@@H](CCCNC(=N)N)C(=O)N[C@H](Cc1ccc(I)cc1)C(=O)N[C@@H](Cc1csc2ccccc12)C(N)=O` (Ac-[2Nal]R[dPhe(4-I)][Bta]-NH2), at Melanocortin receptor 4, the Emax was < 20%.

Regarding `CC(=O)N[C@@H](Cc1ccc2ccccc2c1)C(=O)N[C@@H](CCCNC(=N)N)C(=O)N[C@H](Cc1ccc(I)cc1)C(=O)N[C@H](Cc1ccc2ccccc2c1)C(N)=O` (Ac-[2Nal]R[dPhe(4-I)][d2Nal]-NH2), the inhibition entry in test [1] and in test [3] was “inactive” throughout. On Melanocortin receptor 4, the Emax is < 20%.

`CC(=O)N[C@@H](Cc1ccc(-c2ccccc2)cc1)C(=O)N[C@@H](CCCNC(=N)N)C(=O)N[C@H](Cc1ccc(I)cc1)C(=O)N[C@@H](Cc1ccc2ccccc2c1)C(N)=O` (Ac-[Bip]R[dPhe(4-I)][2Nal]-NH2): the inhibition result in test [1] and in test [3] was “inactive” in each case. Moreover, the Emax at Melanocortin receptor 4 is < 20%. Also, the Activity in test [2] is < 20%.

For the compound `CC(=O)N[C@@H](Cc1ccc(-c2ccccc2)cc1)C(=O)N[C@@H](CCCNC(=N)N)C(=O)N[C@H](Cc1ccc(I)cc1)C(=O)N[C@@H](Cc1csc2ccccc12)C(N)=O` (Ac-[Bip]R[dPhe(4-I)][Bta]-NH2), at Melanocortin receptor 4, the Emax is < 20%. In test [3], the inhibition entry is “inactive”.

In the case of `CC(=O)N[C@@H](Cc1ccc(-c2ccccc2)cc1)C(=O)N[C@@H](CCCNC(=N)N)C(=O)N[C@H](Cc1ccc(I)cc1)C(=O)N[C@H](Cc1ccc2ccccc2c1)C(N)=O` (Ac-[Bip]R[dPhe(4-I)][d2Nal]-NH2), the inhibition result in test [1] and in test [3] was “inactive” throughout. In addition, the Emax at Melanocortin receptor 4 was < 20%.

With `CC(=O)N[C@@H](Cc1csc2ccccc12)C(=O)N[C@@H](CCCNC(=N)N)C(=O)N[C@H](Cc1ccc(I)cc1)C(=O)N[C@@H](Cc1ccc(-c2ccccc2)cc1)C(N)=O` (Ac-[Bta]R[dPhe(4-I)][Bip]-NH2), the inhibition entry in test [1] and in test [3] was “inactive” each time. The Activity in test [4] was < 20%.

In the case of `CC(=O)N[C@@H](Cc1csc2ccccc12)C(=O)N[C@@H](CCCNC(=N)N)C(=O)N[C@H](Cc1ccc(I)cc1)C(=O)N[C@@H](Cc1csc2ccccc12)C(N)=O` (Ac-[Bta]R[dPhe(4-I)][Bta]-NH2), the Emax on Melanocortin receptor 4 is < 20%.

With `CC(=O)N[C@H](Cc1ccc2ccccc2c1)C(=O)N[C@@H](CCCNC(=N)N)C(=O)N[C@H](Cc1ccc(I)cc1)C(=O)N[C@@H](Cc1ccc(-c2ccccc2)cc1)C(N)=O` (Ac-[d2Nal]R[dPhe(4-I)][Bip]-NH2), the Activity in test [4] was < 20%.

Turning to `CC(=O)N[C@@H](Cc1ccc(-c2ccccc2)cc1)C(=O)N[C@@H](CCCNC(=N)N)C(=O)N[C@H](Cc1ccc(I)cc1)C(=O)N1Cc2ccccc2C[C@H]1C(N)=O` (HELM PEPTIDE1{[ac].[O=C([C@H](Cc1ccc(-c2ccccc2)cc1)N[*:1])[*:2]].R.[O=C([C@@H](Cc1ccc(I)cc1)N[*:1])[*:2]].[Tic].[am]}$$$$V2.0), at Melanocortin receptor 4, the Emax is < 20%.

As for `CC(=O)N1Cc2ccccc2C[C@H]1C(=O)N[C@@H](CCCNC(=N)N)C(=O)N[C@H](Cc1ccc(I)cc1)C(=O)N[C@H](Cc1ccc2ccccc2c1)C(N)=O` (HELM PEPTIDE1{[ac].[Tic].R.[O=C([C@@H](Cc1ccc(I)cc1)N[*:1])[*:2]].[O=C([C@@H](Cc1ccc2ccccc2c1)N[*:1])[*:2]].[am]}$$$$V2.0), the inhibition result in test [1] and in test [3] was “inactive” throughout.

For the compound `CC(=O)N1Cc2ccccc2C[C@H]1C(=O)N[C@@H](CCCNC(=N)N)C(=O)N[C@H](Cc1ccc(I)cc1)C(=O)N[C@@H](Cc1ccc2ccccc2c1)C(N)=O` (HELM PEPTIDE1{[ac].[Tic].R.[O=C([C@@H](Cc1ccc(I)cc1)N[*:1])[*:2]].[O=C([C@H](Cc1ccc2ccccc2c1)N[*:1])[*:2]].[am]}$$$$V2.0), the inhibition entry in test [1] is “inactive”. Moreover, the Emax on Melanocortin receptor 4 is < 20%. Moreover, the Activity in test [2] is < 20%.

Take `CC(=O)N1Cc2ccccc2C[C@H]1C(=O)N[C@@H](CCCNC(=N)N)C(=O)N[C@H](Cc1ccc(I)cc1)C(=O)N[C@@H](Cc1ccc(-c2ccccc2)cc1)C(N)=O` (HELM PEPTIDE1{[ac].[Tic].R.[O=C([C@@H](Cc1ccc(I)cc1)N[*:1])[*:2]].[O=C([C@H](Cc1ccc(-c2ccccc2)cc1)N[*:1])[*:2]].[am]}$$$$V2.0): the inhibition entry in test [1] and in test [3] was “inactive” each time. On Melanocortin receptor 4, the Emax is < 20%. Moreover, in test [2], the Activity is < 20%.

For `CC(=O)N1Cc2ccccc2C[C@H]1C(=O)N[C@@H](CCCNC(=N)N)C(=O)N[C@H](Cc1ccc(I)cc1)C(=O)N[C@@H](Cc1csc2ccccc12)C(N)=O` (HELM PEPTIDE1{[ac].[Tic].R.[O=C([C@@H](Cc1ccc(I)cc1)N[*:1])[*:2]].[O=C([C@H](Cc1csc2ccccc12)N[*:1])[*:2]].[am]}$$$$V2.0), the Emax on Melanocortin receptor 4 is < 20%.

`CC(=O)NC(Cc1ccccc1)C(=O)N[C@@H](CCCNC(=N)N)C(=O)N[C@H](Cc1ccc(I)cc1)C(=O)N[C@@H](Cc1ccc2ccccc2c1)C(N)=O` (stereo in doubt): the inhibition entry in test [1] was “inactive”. The Emax on Melanocortin receptor 4 was < 20%.

As for `CC(=O)N[C@@H](Cc1ccc(-c2ccccc2)cc1)C(=O)N[C@@H](CCCNC(=N)N)C(=O)N[C@H](Cc1ccc(I)cc1)C(=O)NC(Cc1ccccc1)C(N)=O` (stereo in doubt), the inhibition entry in test [1] was “inactive”. For the same compound, at Melanocortin receptor 4, the Emax was < 20%.

On to `CC(=O)N1Cc2ccccc2C[C@H]1C(=O)N[C@@H](CCCNC(=N)N)C(=O)N[C@H](Cc1ccc(I)cc1)C(=O)NC(Cc1ccccc1)C(N)=O` (stereo in doubt), for which the inhibition entry in test [1] and in test [3] was “inactive” each time. Further, at Melanocortin receptor 4, the Emax was < 20%. Besides, the Activity in test [2] was < 20%.

For the compound `CC(=O)NC(Cc1ccccc1)C(=O)N[C@@H](CCCNC(=N)N)C(=O)N[C@H](Cc1ccc(I)cc1)C(=O)N[C@@H](Cc1ccc(-c2ccccc2)cc1)C(N)=O` (stereo in doubt), the inhibition result in test [1] and in test [3] was “inactive” throughout. In addition, the Emax at Melanocortin receptor 4 was < 20%.

For `CC(=O)NC(Cc1ccccc1)C(=O)N[C@@H](CCCNC(=N)N)C(=O)N[C@H](Cc1ccc(I)cc1)C(=O)N1Cc2ccccc2C[C@H]1C(N)=O` (stereo in doubt), the Emax at Melanocortin receptor 4 is < 20%.

As for `CC(=O)NC(Cc1ccccc1)C(=O)N[C@@H](CCCNC(=N)N)C(=O)N[C@H](Cc1ccc(I)cc1)C(=O)N[C@H](Cc1ccc2ccccc2c1)C(N)=O` (stereo in doubt), the inhibition result in test [1] was “inactive”. Moreover, the Emax on Melanocortin receptor 4 is < 20%.

`CC(=O)N[C@@H](Cc1ccc2ccccc2c1)C(=O)N[C@@H](CCCNC(=N)N)C(=O)N[C@H](Cc1ccc(I)cc1)C(=O)NC(Cc1ccccc1)C(N)=O` (stereo in doubt): the inhibition result in test [1] and in test [3] was “inactive” in each case. For the same compound, the Emax on Melanocortin receptor 4 is < 20%.

As for `CC(=O)N[C@@H](Cc1cnc[nH]1)C(=O)N[C@@H](CCCNC(=N)N)C(=O)N[C@H](Cc1ccc(I)cc1)C(=O)NC(Cc1ccccc1)C(N)=O` (stereo in doubt), at Melanocortin receptor 4, the Emax was < 20%.

With `CC(=O)NC(Cc1ccccc1)C(=O)N[C@@H](CCCNC(=N)N)C(=O)N[C@H](Cc1ccc(I)cc1)C(=O)N[C@@H](Cc1csc2ccccc12)C(N)=O` (stereo in doubt), the Emax on Melanocortin receptor 4 is < 20%.

On to `CC(=O)N[C@@H](Cc1csc2ccccc12)C(=O)N[C@@H](CCCNC(=N)N)C(=O)N[C@H](Cc1ccc(I)cc1)C(=O)NC(Cc1ccccc1)C(N)=O` (stereo in doubt), for which the inhibition result in test [1] and in test [3] was “inactive” in each case. Besides, the Emax at Melanocortin receptor 4 was < 20%.

Take `CC(=O)NC(Cc1ccccc1)C(=O)N[C@@H](CCCNC(=N)N)C(=O)N[C@H](Cc1ccc(I)cc1)C(=O)NC(Cc1ccccc1)C(N)=O` (stereo in doubt): the inhibition result in test [1] and in test [3] was “inactive” each time. Further, the Emax at Melanocortin receptor 4 was < 20%.

Consider `CC(=O)N[C@@H](CCCNC(=N)N)C(=O)N[C@@H](CCCNC(=N)N)C(=O)N[C@H](Cc1ccc(I)cc1)C(=O)NC(Cc1ccccc1)C(N)=O` (stereo in doubt), for which, on Melanocortin receptor 4, the Emax is < 20%.

The values are drawn from ChEMBL document CHEMBL4049453, “Discovery of Mixed Pharmacology Melanocortin-3 Agonists and Melanocortin-4 Receptor Tetrapeptide Antagonist Compounds (TACOs) Based on the Sequence Ac-Xaa1-Arg-(pI)DPhe-Xaa4-NH2” (J Med Chem, 2017).
